Results reported in ChEMBL document CHEMBL1121487, “Fluorinated pyrimidine nucleosides. 4. Synthesis and antitumor testing of a series of 2',5'-dideoxy- and 2',3',5'-trideoxynucleosides of 5-fluorouracil” (1980).

Tests used:
Sarcoma-180 [1] = experiment: Percent reduction against sarcoma 180J tumor growth in mice when administered intraperitoneally at dose 100 mg/kg; assay type: functional, Mus musculus; conditions: route intraperitoneal
Procedure, shortened: (§1)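 Sarcoma 180J tumor model in mice, with eight intraperitoneal doses per schedule (mg/kg ip × 8). Read-out is percent reduction in tumor growth. Toxicity was tracked as the number of surviving mice out of the number tested, with group sizes of 8 to 24 mice.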

[2] = Antitumor activity against sarcoma 180J infected mice was evaluated as ratio of number of survivors to the number of tested animals at dose 200 mg/kg, ip; 12/16; assay type: functional
Procedure, shortened: (§2)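 Mice bearing sarcoma 180J were dosed intraperitoneally eight times (mg/kg per dose, ×8). Read-outs were percent reduction in tumor growth and the number of mice surviving out of the number tested at each dose level. Mouse deaths were taken as toxicity.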

Sarcoma-180 [3] = experiment: Percent reduction against sarcoma 180J tumor growth in mice when administered intraperitoneally at dose 200 mg/kg; assay type: functional, Mus musculus; conditions: route intraperitoneal; procedure, shortened: as §1
[4] = Antitumor activity against sarcoma 180J infected mice was evaluated as ratio of number of survivors to the number of tested animals at dose 100 mg/kg, ip; 7/8; assay type: functional; procedure, shortened: as §2
[5] = Antitumor activity against sarcoma 180J infected mice was evaluated as ratio of number of survivors to the number of 8 tested animals at dose 200 mg/kg, ip; 8/8; assay type: functional; procedure, shortened: as §2
[6] = Antitumor activity against sarcoma 180J infected mice was evaluated as ratio of number of survivors to the number of tested animals at dose 200 mg/kg, ip; 8/8; assay type: functional; procedure, shortened: as §2
[7] = Antitumor activity against sarcoma 180J infected mice was evaluated as ratio of number of survivors to the number of tested animals at dose 200 mg/kg, ip; 15/16
Sarcoma-180 [8] = experiment: Percent reduction against sarcoma 180J tumor growth in mice when administered intraperitoneally at dose 12.5 mg/kg; assay type: functional, Mus musculus; conditions: route intraperitoneal; procedure, shortened: as §1
[9] = Antitumor activity against sarcoma 180J infected mice was evaluated as ratio of number of survivors to the number of tested animals at dose 100 mg/kg, ip; 18/24; assay type: functional; procedure, shortened: as §2
[10] = Antitumor activity against sarcoma 180J infected mice was evaluated as ratio of number of survivors to the number of tested animals at dose 25 mg/kg, ip; 16/16; assay type: functional; procedure, shortened: as §2
[11] = Antitumor activity against sarcoma 180J infected mice was evaluated as ratio of number of survivors to the number of tested animals at dose 50 mg/kg, ip; 16/16; assay type: functional; procedure, shortened: as §2
Sarcoma-180 [12] = experiment: Percent reduction against sarcoma 180J tumor growth in mice when administered intraperitoneally at dose 50 mg/kg; assay type: functional, Mus musculus; conditions: route intraperitoneal; procedure, shortened: as §1
[13] = Antitumor activity against sarcoma 180J infected mice was evaluated as ratio of number of survivors to the number of tested animals at dose 12.5 mg/kg, ip; 8/8; assay type: functional; procedure, shortened: as §2
Sarcoma-180 [14] = experiment: (§3) Percent reduction against sarcoma 180J tumor growth in mice when administered intraperitoneally at dose 25 mg/kg; assay type: functional, Mus musculus; conditions: route intraperitoneal; procedure, shortened: as §1
[15] = Antitumor activity against sarcoma 180J infected mice was evaluated as ratio of number of survivors to the number of tested animals at dose 200 mg/kg, ip; 11/16; assay type: functional; procedure, shortened: as §2
Sarcoma-180 [16] = experiment: Percent reduction against sarcoma 180J tumor growth in mice when administered intraperitoneally at dose 40 mg/kg; assay type: functional, Mus musculus; conditions: route intraperitoneal; procedure, shortened: as §2
[17] = as §3; assay type: functional, Mus musculus; conditions: route intraperitoneal; procedure, shortened: as §2
[18] = Antitumor activity against sarcoma 180J infected mice was evaluated as ratio of number of survivors to the number of tested animals at dose 40 mg/kg, ip; 17/24; assay type: functional; procedure, shortened: as §2
[19] = Antitumor activity against sarcoma 180J infected mice was evaluated as ratio of number of survivors to the number of tested animals at dose 25 mg/kg, ip; 22/22; assay type: functional; procedure, shortened: as §2
[20] = Antitumor activity against sarcoma 180J infected mice was evaluated as ratio of number of survivors to the number of tested animals at dose 100 mg/kg, ip; 15/16; assay type: functional; procedure, shortened: as §2

## CC1CC[C@H](n2cc(F)c(=O)[nH]c2=O)O1 (stereo partly drawn)
Sarcoma-180 [1]
  Reduction: 35%
[2]
  Ratio: 12
Sarcoma-180 [3]
  Reduction: 81%
[4]
  Ratio: 7

## C[C@H]1O[C@@H]2C[C@H]1Oc1ncc(F)c(=O)n12
[5]
  Ratio: 8
Sarcoma-180 [3]
  Reduction: 28%

## C[C@H]1O[C@@H](n2cc(F)c(=O)[nH]c2=O)C[C@H]1O
[6]
  Ratio: 8
Sarcoma-180 [3]
  Reduction: 6%

## C[C@H]1O[C@@H](n2cc(F)c(=O)[nH]c2=O)C[C@@H]1O
[7]
  Ratio: 15
Sarcoma-180 [3]
  Reduction: 0%

## O=c1[nH]c(=O)n([C@H]2C[C@H](O)[C@@H](CO)O2)cc1F [FLOXURIDINE]
Sarcoma-180 [8]
  Reduction: 26%
[9]
  Ratio: 18
[10]
  Ratio: 16
Sarcoma-180 [1]
  Reduction: 93%
[11]
  Ratio: 16
Sarcoma-180 [12]
  Reduction: 85%
[13]
  Ratio: 8
Sarcoma-180 [14]
  Reduction: 61%
Sarcoma-180 [3]
  Reduction: 93%
[15]
  Ratio: 11

## O=c1[nH]cc(F)c(=O)[nH]1 [FLUOROURACIL]
Sarcoma-180 [16]
  Reduction: 87%
[17]
  Reduction: 38%
[18]
  Ratio: 17
[19]
  Ratio: 22

## O=c1[nH]c(=O)n(C2CCCO2)cc1F (stereo not drawn) [TEGAFUR]
Sarcoma-180 [1]
  Reduction: 46%
[20]
  Ratio: 15
[2]
  Ratio: 12
Sarcoma-180 [3]
  Reduction: 81%
